The source made the active and inactive calls. No cut-off for these calls is given here.
Legend:
[1] = Evaluated for antidepressant activity by its ability to inhibit tetrabenazine-induced (TBZ) ptosis in mice; type: functional; settings: Mus musculus
Summary of the method: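 Mice given tetrabenazine to induce ptosis; inhibition of ptosis scored. Compounds were screened at 20 mg/kg ip. […] ">20" marks activity at the 20 mg/kg ip screening dose without a dose-response run.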

Mus musculus = species: Mus musculus; test: Evaluated for antidepressant activity by its ability to inhibit tetrabenazine-induced (TBZ) ptosis in mice; Inactive; type: functional, organism-based

Structure (SMILES) | ED50 [1] [mg/kg] | ED50 (Mus musculus)
CNCCN1Cc2cccc3c2N(CC3)c2ccccc21.O=C(O)C(=O)O | > 20 | 
CNCCCN1c2ccccc2CCc2ccccc21 [DESIPRAMINE] | 1.5 | 
CN(C)CC(=O)N1Cc2cccc3c2N(CC3)c2ccccc21 | > 20 | 
CNCC(=O)N1c2ccccc2N2CCc3cc(Cl)cc(c32)C1C (stereo unspecified) |  | inactive
CC1c2cc(Cl)cc3c2N(CC3)c2ccccc2N1C(=O)CCN(C)C (stereo unspecified) |  | inactive
CNCCC(=O)N1c2ccccc2N2CCc3cc(Cl)cc(c32)C1C (stereo unspecified) |  | inactive
CCCNCC(=O)N1c2ccccc2N2CCc3cccc(c32)C1C (stereo unspecified) | > 20 | 
Br.CC1c2cccc3c2N(CC3)c2ccccc2N1CCN(C)C (stereo unspecified) | 5 | 
Br.Br.CC1c2cccc3c2N(CC3)c2ccccc2N1CCN (stereo unspecified) | 2.2 | 
CN(C)CCC(=O)N1Cc2cccc3c2N(CC3)c2ccccc21 | > 20 | 
Br.Br.CNCCCN1Cc2cccc3c2N(CC3)c2ccccc21 | 1.5 | 
CN(C)CCN1c2ccccc2N2CCc3cccc(c32)C1CCc1ccccc1.O=C(O)C(=O)O (stereo unspecified) | > 20 | 
CNCCCN1c2ccccc2N2CCc3cccc(c32)C1C.Cl.Cl (stereo unspecified) | 9.5 | 
CCCNCCC(=O)N1c2ccccc2N2CCc3cccc(c32)C1C.Cl (stereo unspecified) | > 20 | 
CC1c2cc(Cl)cc3c2N(CC3)c2ccccc2N1C(=O)CN(C)C (stereo unspecified) |  | inactive
Br.Br.CNCCN1c2ccccc2N2CCc3cccc(c32)C1C (stereo unspecified) | 8 | 

Structure (SMILES) | ED50 [1] [mg/kg] | ED50 (Mus musculus)
CC1c2cccc3c2N(CC3)c2ccccc2N1C(=O)CN(C)C (stereo unspecified) | 13.5 | 
CNCCCN1c2ccccc2N2CCc3cc(Cl)cc(c32)C1C (stereo unspecified) |  | inactive
CC1c2cccc3c2N(CC3)c2ccccc2N1C(=O)CCN1CCN(c2ccccc2)CC1 (stereo unspecified) | > 20 | 
CC1c2cccc3c2N(CC3)c2ccccc2N1C(=O)CCCN(C)C.Cl (stereo unspecified) | > 20 | 
CC1c2cccc3c2N(CC3)c2ccccc2N1C(=O)CCN(C)C (stereo unspecified) | 16 | 
CN(C)CCC=C1c2ccccc2CCc2ccccc21 [AMITRIPTYLINE] | 4.5 | 
CNCC(=O)N1Cc2cccc3c2N(CC3)c2ccccc21 | > 20 | 
CC1c2cccc3c2N(CC3)c2ccccc2N1C(=O)CCN1CCCCC1 (stereo unspecified) | > 20 | 
CNCCN1c2ccccc2N2CCc3cc(Cl)cc(c32)C1C (stereo unspecified) |  | inactive
Br.Br.CCCNCCN1c2ccccc2N2CCc3cccc(c32)C1C (stereo unspecified) | > 20 | 
CNCCC(=O)N1c2ccccc2N2CCc3cccc(c32)C1C (stereo unspecified) | 4 | 
CNCC(=O)N1c2ccccc2N2CCc3cccc(c32)C1C (stereo unspecified) | 2 | 
CN(C)CCC(=O)N1c2ccccc2N2CCc3cccc(c32)C1C1CCCCC1.Cl (stereo unspecified) | > 20 | 
CN(C)CCCN1Cc2cccc3c2N(CC3)c2ccccc21.Cl.Cl | 16 | 
CCN(CC)CCC(=O)N1c2ccccc2N2CCc3cccc(c32)C1C (stereo unspecified) | > 20 | 

From ChEMBL document CHEMBL1121368, “7-(Aminoacyl) and 7-(aminoalkyl) derivatives of 1,2,6,7-tetrahydroindolo[1,7-ab][1,5]benzodiazepines as potential antidepressant agents” (1980)
